Assay outcomes (PubChem BioAssay)
PKD1 inh = inhibitors of human PKD1 kinase, biochemical, fluorescence polarization; Serine/threonine-protein kinase D1 (Homo sapiens), Q15139; PKD1 kinase fluorescence polarization assay; inhibition, % (concentration not given with the values); 0.056% of 200,000 active; AID 797, 2007; in the data active = inhibition above about 50%
MDM2 E3 inh = MDM2-luciferase reporter signal enhancers, primary screen, MDM2 E3 ligase inhibitor project, cell-based, luminescence, 1536-well; E3 ubiquitin-protein ligase Mdm2 (Homo sapiens), Q00987; cell-based MDM2 ubiquitination luciferase reporter, 2 h; 0 = plate control, 100 = twice control, blank-subtracted; 0.11% of 210,000 active; signal enhancement, % at 5 µM;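 active = signal enhancement of 30% or more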;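 also: luminescence tracks abundance of the self-degrading MDM2-luciferase fusion protein; higher signal means inhibition of MDM2 E3 ligase activity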
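Test system: stable mammalian line carrying autodegrading MDM2–luciferase fusion reporter; quantity: 2000 cells in each well; times: 4 h cell settling then 2 h compound exposure, 37 °C; detection: luminescence with SteadyLite reagent, 15 min at room temperature; evaluation: percent signal gain over controls, blank-subtracted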
ROMK mod = ROMK potassium channel modulators, primary screen, cell-based, thallium flux, MLSMR library; Tet-inducible ROMK, thallium flux fluorescence; actives lie on both sides; B-score at 10 µM; 2% of 130,000 active;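 active = signal ratio slope over the read window, or its plate-corrected B-score, at least 3 SD from the plate mean, either direction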;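 also: B-score of the F/F0 ratio slope over 7 to 12 s after thallium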
Cl transport mod = KCC2 cotransporter modulators, thallium flux, primary screen, cell-based, HEK293 KCC2, FluoZin-2 fluorescence, MLSMR; B-score of Tl+ flux slope (higher = more flux/activation; lower = inhibition) at 10 µM; 2.2% of 190,000 active; Solute carrier family 12 member 5 (Homo sapiens), Q9H2X9; KCC2 cells, thallium flux FluoZin-2 fluorescence;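 active = thallium flux slope and its plate-corrected score both differing from the plate sample mean at a set confidence after two filtering rounds, in either direction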;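 also: slope of fluorescence scaled to starting intensity during 10 to 20 s after thallium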
Target sequence (Q9H2X9 whole entry, looked up): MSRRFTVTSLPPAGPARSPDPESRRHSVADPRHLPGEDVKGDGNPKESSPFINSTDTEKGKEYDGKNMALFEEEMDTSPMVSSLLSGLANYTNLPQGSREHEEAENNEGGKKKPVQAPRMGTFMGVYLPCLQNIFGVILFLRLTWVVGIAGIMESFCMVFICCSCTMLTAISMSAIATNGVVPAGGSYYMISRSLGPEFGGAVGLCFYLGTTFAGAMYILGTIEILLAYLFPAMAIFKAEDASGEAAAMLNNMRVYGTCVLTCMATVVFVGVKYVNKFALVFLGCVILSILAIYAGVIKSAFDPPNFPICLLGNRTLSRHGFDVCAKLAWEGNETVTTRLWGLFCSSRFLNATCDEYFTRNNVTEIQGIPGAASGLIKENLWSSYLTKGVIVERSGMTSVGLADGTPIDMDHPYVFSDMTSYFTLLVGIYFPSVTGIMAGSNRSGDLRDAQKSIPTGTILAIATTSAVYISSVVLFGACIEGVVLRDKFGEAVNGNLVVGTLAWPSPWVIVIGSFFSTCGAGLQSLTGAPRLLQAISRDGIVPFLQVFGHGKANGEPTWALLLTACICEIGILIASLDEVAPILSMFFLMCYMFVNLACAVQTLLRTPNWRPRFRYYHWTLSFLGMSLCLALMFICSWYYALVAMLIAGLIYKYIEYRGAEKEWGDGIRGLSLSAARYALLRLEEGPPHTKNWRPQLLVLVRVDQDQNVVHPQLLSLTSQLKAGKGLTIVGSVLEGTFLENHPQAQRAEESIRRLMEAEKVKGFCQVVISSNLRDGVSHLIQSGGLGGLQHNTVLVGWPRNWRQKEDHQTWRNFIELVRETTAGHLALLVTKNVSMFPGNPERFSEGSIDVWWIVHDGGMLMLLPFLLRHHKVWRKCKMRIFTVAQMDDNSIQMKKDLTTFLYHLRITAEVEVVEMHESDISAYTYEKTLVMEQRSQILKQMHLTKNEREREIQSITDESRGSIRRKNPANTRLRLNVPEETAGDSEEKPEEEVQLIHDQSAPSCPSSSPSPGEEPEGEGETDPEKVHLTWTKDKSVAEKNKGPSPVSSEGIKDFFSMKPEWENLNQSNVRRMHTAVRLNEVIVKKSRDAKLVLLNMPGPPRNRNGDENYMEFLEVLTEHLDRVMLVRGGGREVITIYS
Calpain2 inh = inhibitors of pig calpain II, primary screen, biochemical, fluorogenic peptide substrate, 1536-well | inhibition, % at 16 µM | 0.37% of 220,000 active | purified calpain II, 30 min;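 active = inhibition above about 50%, limit read from the data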
Arbovirus anti = antivirals against arbovirus infection, primary screen, cell-based, full library, 10K replicate subset; arbovirus infection cell-based antiviral screen; inhibition, % at 10 µM; 0.37% of 200,000 active; in the data active = inhibition above about 30%
KCC2 secondary = KCC2 modulators in sodium-free buffer, confirmation, cell-based, HEK293 KCC2, thallium flux, secondary assay; FluoZin2 fluorescence; active compounds read high; AID 1713, 2009; shares compounds with Cl transport mod; 15% of 3,700 active; normalised thallium flux (F/F0 slope) at 10 µM;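 active = thallium flux slope above the same plate's solvent-only control mean plus 3 SD; inconclusive = the two replicate wells disagree; inactive = no significant difference from solvent-only control wells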
KCC2 bumet counter = thallium flux persisting under bumetanide in KCC2 cells, confirmation, counter-screen for KCC2 modulator project, cell-based, HEK293 KCC2, FluoZin2, secondary assay 3 | shares compounds with Cl transport mod | HEK293-KCC2 + bumetanide/ouabain; active compounds read high | normalized thallium flux at 10 µM | 49% of 3,700 active | AID 1714, 2009;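 active = thallium entry rate above the same plate's blocked-transporter control wells by more than 3 SD; inconclusive = the two repeat wells disagree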;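 also: raw slope of fluorescence over initial fluorescence between 10 and 20 s after thallium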
KCC2 secondary2 = KCC2 modulators without ouabain present, confirmation, cell-based, HEK293 KCC2, thallium flux, FluoZin2, secondary assay 2. shares compounds with Cl transport mod. thallium flux FluoZin2 fluorescence; actives lie on both sides; F/F0 rise rate, 10–20 s post-thallium. normalized thallium flux at 10 µM. 23% of 3,700 active. AID 1715, 2009;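 active = thallium flux slope more than 3 SD above or below the plate's solvent-only control mean, mostly below; inconclusive = the two repeat wells disagreed; inactive = no significant shift from solvent-only controls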
HEK293 Tl flux = thallium flux modulation in parental HEK cells, confirmation, counter-screen for KCC2 modulator project, cell-based, counterscreen 1. shares compounds with Cl transport mod. HEK293 parental cells, thallium flux FluoZin2, ouabain; baseline-ratio fluorescence slope, 10–20 s after thallium. thallium flux rate (normalised fluorescence) at 10 µM. 46% of 3,700 active;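 active = thallium flux rate significantly above the same plate's solvent-only control wells, beyond their mean plus 3 SD; inconclusive = the two replicate wells gave conflicting results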
KCC2 retest ouab = KCC2 inhibitors and activators, ouabain retest, confirmation, HEK-KCC2 cells; 48% of 3,700 active; shares compounds with Cl transport mod; raw Tl+ flux slope (below DMSO = inhibition, above = activation) at 10 µM; HEK293-KCC2, thallium flux FluoZin2 fluorescence; bidirectional: low = inhibitor, high = activator;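 active = thallium flux slope beyond 3 SD from same-plate DMSO control mean in most replicates, usually higher, sometimes lower; inconclusive = repeat tests gave conflicting results; inactive = no significant difference from controls in most replicates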;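 also: slope of initial-normalized fluorescence between seconds 10 and 20 after thallium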
HEK counter2 = native HEK Tl+ uptake effects, second counter-screen – HEK cells, counterscreen 2, counter-screen for KCC2 modulator project, confirmation. shares compounds with Cl transport mod. HEK293 parental, thallium flux FluoZin-2 fluorescence slope. thallium flux slope at 10 µM. 33% of 3,700 active. AID 1718, 2009;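 active = thallium flux slope above the same plate's solvent-control mean plus 3 SD in both duplicate wells; inconclusive = duplicate wells that disagreed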;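 also: run without ouabain in cells lacking the KCC2 cotransporter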
Of the large screens only hits and unclear results are named; the others gave an inactive call (follow-up assays come after a bar, where shown). The list is not random: actives were taken first. Their share in the collection is about 3.7%.

O=C(NC(=S)Nc1ccccc1)c1ccc(Br)o1	Cl transport mod 111 (no result: ROMK mod) | KCC2 secondary 0.046 | KCC2 bumet counter 0.19 | KCC2 secondary2 0.062 | HEK293 Tl flux 0.1 | KCC2 retest ouab 0.13 | HEK counter2 0.036
CS/C(N)=N/C(=S)Nc1cccc(Cl)c1	Cl transport mod 7.5 (no result: PKD1 inh, ROMK mod, Arbovirus anti) | KCC2 secondary inactive | KCC2 bumet counter 0.018 | KCC2 secondary2 inactive | HEK293 Tl flux inconclusive | KCC2 retest ouab inactive | HEK counter2 inconclusive
OCc1cn(-c2ccccc2)nc1-c1ccc2c(c1)OCCO2	none (no result: Cl transport mod)
COc1ccc(OC(=O)c2cnc3n(c2=O)CCS3)cc1	none (no result: PKD1 inh, ROMK mod, Arbovirus anti)
O=C(N/N=C/c1ccccn1)c1cc(-c2ccccc2)nc2ccccc12	Cl transport mod 11.7 (no result: PKD1 inh, ROMK mod, Arbovirus anti) | KCC2 secondary inactive | KCC2 bumet counter 0.0232 | KCC2 secondary2 inactive | HEK293 Tl flux 0.0102 | KCC2 retest ouab inconclusive | HEK counter2 inactive
CCCCCCN1N=C(C)C(C(=O)c2ccc(Cl)cc2)C1=O (stereo unspecified)	Cl transport mod 4.95 | KCC2 secondary 0.0125 | KCC2 bumet counter 0.0254 | KCC2 secondary2 inactive | HEK293 Tl flux 0.0136 | KCC2 retest ouab 0.0324 | HEK counter2 inconclusive
Cc1nc(NC(=O)CC(C)C)sc1-c1csc(Nc2ccc(Cl)cc2)n1	none (no result: ROMK mod)
CCC(CC)C(=O)Nc1cc(=O)n(C)c(=O)n1C	Cl transport mod 4.1 (no result: ROMK mod) | KCC2 secondary inactive | KCC2 bumet counter inactive | KCC2 secondary2 inactive | HEK293 Tl flux inactive | KCC2 retest ouab inactive | HEK counter2 inactive
O=C(CCCn1c(SCc2cccc([N+](=O)[O-])c2)nc2ccccc2c1=O)NCC1CCCO1 (stereo unspecified)	none
O=C(NC(=S)N1CCc2ccccc21)c1ccc(Br)o1	Cl transport mod 65 (no result: ROMK mod) | KCC2 secondary 0.063 | KCC2 bumet counter 0.086 | KCC2 secondary2 0.09 | HEK293 Tl flux 0.098 | KCC2 retest ouab 0.09 | HEK counter2 0.11
Cc1cc(C)c(S(=O)(=O)/N=C2/C=C(SCC(=O)O)C(=O)c3ccccc32)cc1C	Cl transport mod -4.2 | KCC2 secondary inactive | KCC2 bumet counter 0.007 | KCC2 secondary2 inconclusive | HEK293 Tl flux inactive | KCC2 retest ouab inactive | HEK counter2 inactive
